Our source for the IC50 and Activity values is ChEMBL document CHEMBL3588752, “Synthesis and in Vitro Anticancer Activity of the First Class of Dual Inhibitors of REV-ERBβ and Autophagy” (J Med Chem, 2015).

Common to all, as to type: functional, cell-based
A short description of assay [1]: Inhibition of cell proliferation of breast cancer cells (unknown origin). Particulars: Cancer cell lines.
Assay [2] deals with MCF7. Nature of the assay: Cytotoxicity against human MCF7 cells assessed as reduction in cell number incubated for 72 hrs. The note with it: MCF7, 72 h. The procedure, abridged: (§1)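 Grown in high-glucose DMEM with 4 mM L-glutamine, 10% FBS and 0.5 mM sodium pyruvate. Seeded at 2000 cells/well overnight, then treated 72 h with seven 3-fold dilutions from 100 µM. Cell number by CyQUANT, % of vehicle. IC50 by log(inhibitor)–response fit, mean ± SEM, n ≥ 6.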

A short description of assay [3]: Reduction in GFP expression in human SKBR3 cells transfected with plasmids co-expressing GFP and shRNAs against REV-ERBbeta followed by compound treatment 24 hrs post-transfection and measured 48 hrs post dose. The note with it: SK-BR-3.
A short description of assay [4]: Cytotoxicity against human SKBR3 cells assessed as reduction in cell number incubated for 72 hrs. Particulars: SK-BR-3, 72 h. The essentials: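 McCoy's medium plus 10% FBS; 2000 cells/well, overnight attachment, 72 h treatment with seven 3-fold dilutions from 100 µM (900 µM top for the reference autophagy inhibitor). CyQUANT cell number as % of vehicle. IC50 by log(inhibitor)–response fitting, mean ± SEM of ≥6 experiments.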

Assay [5] has as its system MDA-MB-361. Nature of the assay: Cytotoxicity against human MDA-MB-361 cells assessed as reduction in cell number incubated for 72 hrs. Particulars: MDA-MB-361, 72 h. The procedure, abridged:
(§2)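 RPMI-1640 with 4 mM L-glutamine and 10% FBS for culture. 2000 cells/well seeded overnight, then 72 h exposure to seven 3-fold dilutions (top 100 µM; top 900 µM for the reference autophagy inhibitor in MDA-MB-361). Cell number by CyQUANT relative to vehicle. IC50 from concentration–response curves, mean ± SEM, n ≥ 6.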

The nature of assay [6]: Inhibition of cell proliferation of PDAC cells (unknown origin).
Assay [7] concerns HepG2. Nature of the assay: Reduction in GFP expression in human HepG2 cells transfected with plasmids co-expressing GFP and shRNAs against REV-ERBbeta followed by compound treatment 24 hrs post-transfection and measured 48 hrs post dose.
The nature of assay [8]: Inhibition of cell proliferation of lung cancer cells (unknown origin). Particulars: Cancer cell lines.
The subject of assay [9] is LNCaP. Kind of assay: Reduction in GFP expression in human LNCAP cells transfected with plasmids co-expressing GFP and shRNAs against REV-ERBbeta followed by compound treatment 24 hrs post-transfection and measured 48 hrs post dose.
The test system of assay [10] is LNCaP. Kind of assay: Cytotoxicity against human LNCAP cells assessed as reduction in cell number incubated for 72 hrs. The procedure, abridged:
as §2

Assay [11] deals with HepG2. Kind of assay: Cytotoxicity against human HepG2 cells assessed as reduction in cell number incubated for 72 hrs. The note with it: HepG2, 72 h. The essentials:
as §1

The source made the active and inactive calls. No cut-off for these calls is given here. Bounds are passed on as bounds.

Turning to `CCN(CC)CCCC(C)Nc1ccnc2cc(Cl)ccc12` (racemic) [CHLOROQUINE], the IC50 in assay [1] was more than 100 µM; in [2], 23.4 µM; in [4], 50.4 µM; in assay [5], 97 µM; in assay [6] it was 10 µM; in assay [8] it was more than 100 µM. Besides, the half-maximal inhibitory concentration (IC50) in [10] was found to be 32.9 µM; in assay [11], 25 µM. Moreover, the outcome in assay [3], in assay [7] and in [9] was Active.

In general, IC50 refers to the midpoint of a concentration-inhibition curve.
